Data reported in ChEMBL document CHEMBL1135530, “Selective alpha4beta7 integrin antagonists and their potential as antiinflammatory agents” (J Med Chem, 2002).
Peptide text beside a SMILES is read from it.

Columns and labels:
[1] = biological target: T1, Integrin alpha-4/beta-7 (Homo sapiens, UniProt P13612+P26010); assay: Ability to block the alpha4-beta7 integrin-MAdCAM-1 binding interaction using a protein ELISA format; type: protein-complex assay
T1 sequence (P13612 whole entry): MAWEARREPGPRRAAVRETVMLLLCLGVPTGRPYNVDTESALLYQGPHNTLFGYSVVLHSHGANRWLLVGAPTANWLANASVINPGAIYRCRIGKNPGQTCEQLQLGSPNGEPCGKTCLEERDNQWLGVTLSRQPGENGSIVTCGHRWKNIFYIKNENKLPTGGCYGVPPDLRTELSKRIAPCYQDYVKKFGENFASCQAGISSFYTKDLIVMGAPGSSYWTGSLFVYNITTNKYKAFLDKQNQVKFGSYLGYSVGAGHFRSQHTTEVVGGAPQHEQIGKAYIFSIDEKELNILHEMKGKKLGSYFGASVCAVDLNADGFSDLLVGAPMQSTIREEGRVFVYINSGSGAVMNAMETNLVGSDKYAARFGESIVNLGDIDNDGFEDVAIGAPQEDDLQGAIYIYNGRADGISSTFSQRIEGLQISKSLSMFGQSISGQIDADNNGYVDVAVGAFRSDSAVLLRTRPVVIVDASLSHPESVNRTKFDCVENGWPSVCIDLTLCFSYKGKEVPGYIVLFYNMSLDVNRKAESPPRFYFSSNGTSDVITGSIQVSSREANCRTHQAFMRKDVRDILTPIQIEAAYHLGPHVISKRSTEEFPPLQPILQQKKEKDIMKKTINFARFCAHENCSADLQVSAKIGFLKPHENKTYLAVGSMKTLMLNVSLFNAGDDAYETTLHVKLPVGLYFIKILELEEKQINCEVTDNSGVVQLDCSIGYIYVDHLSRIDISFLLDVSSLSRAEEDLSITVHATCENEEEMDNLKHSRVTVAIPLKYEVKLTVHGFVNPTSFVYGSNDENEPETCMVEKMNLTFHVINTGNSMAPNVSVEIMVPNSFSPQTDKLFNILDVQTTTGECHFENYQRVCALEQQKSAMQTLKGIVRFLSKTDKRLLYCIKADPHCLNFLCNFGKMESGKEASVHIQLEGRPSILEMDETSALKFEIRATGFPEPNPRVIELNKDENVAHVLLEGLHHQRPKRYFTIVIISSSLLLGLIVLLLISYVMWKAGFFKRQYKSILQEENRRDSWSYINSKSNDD
T1 sequence (P26010 whole entry): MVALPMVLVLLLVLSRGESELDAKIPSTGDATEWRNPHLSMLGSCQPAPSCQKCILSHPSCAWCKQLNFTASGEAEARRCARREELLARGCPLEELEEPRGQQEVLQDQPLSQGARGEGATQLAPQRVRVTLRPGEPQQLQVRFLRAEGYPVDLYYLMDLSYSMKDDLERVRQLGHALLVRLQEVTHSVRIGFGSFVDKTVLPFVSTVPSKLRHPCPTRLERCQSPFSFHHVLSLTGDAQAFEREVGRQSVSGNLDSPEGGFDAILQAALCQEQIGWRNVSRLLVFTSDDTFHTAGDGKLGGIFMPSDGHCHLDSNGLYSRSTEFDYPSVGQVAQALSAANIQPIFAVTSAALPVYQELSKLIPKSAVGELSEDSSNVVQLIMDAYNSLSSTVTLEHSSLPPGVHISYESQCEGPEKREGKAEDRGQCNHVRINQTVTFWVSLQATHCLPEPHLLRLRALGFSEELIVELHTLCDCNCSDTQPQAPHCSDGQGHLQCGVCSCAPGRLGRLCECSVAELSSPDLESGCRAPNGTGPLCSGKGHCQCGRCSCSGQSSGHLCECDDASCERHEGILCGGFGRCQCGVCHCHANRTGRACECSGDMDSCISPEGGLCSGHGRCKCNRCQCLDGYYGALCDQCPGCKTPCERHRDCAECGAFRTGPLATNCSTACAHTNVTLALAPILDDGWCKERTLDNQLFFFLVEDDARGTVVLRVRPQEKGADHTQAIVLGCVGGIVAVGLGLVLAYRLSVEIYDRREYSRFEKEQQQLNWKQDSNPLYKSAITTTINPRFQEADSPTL
In short: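 Plates coated overnight at 4 °C with anti-human α4 antibody 9F10 (2 µg/mL), blocked in Tris pH 7.5 buffer with 1 mM MnCl2, Tween-20 and 0.5% BSA, then loaded with α4β7 purified from transfected JY cells (2 µg/mL). Compounds (1 nM–200 µM final, triplicate) plus MAdCAM-1-Ig-HRP (1 µg/mL), 2 h room temperature. TMB read at 450 nm; IC50 at half-maximal absorbance.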

[2] = Selectivity is the ratio of inhibitory concentrations at alpha4-beta1 integrin to alpha4-beta7 integrin
[3] = biological target: Integrin alpha-4/beta-1 (Homo sapiens, UniProt P05556+P13612); assay: Inhibitory concentration affording 50% inhibition of alpha4-beta1 integrin binding to VCAM-1, using ELISA assay.; type: protein-complex assay
Chain of Integrin alpha-4/beta-1 (P05556 whole entry, one chain of several, the tested form may be a part): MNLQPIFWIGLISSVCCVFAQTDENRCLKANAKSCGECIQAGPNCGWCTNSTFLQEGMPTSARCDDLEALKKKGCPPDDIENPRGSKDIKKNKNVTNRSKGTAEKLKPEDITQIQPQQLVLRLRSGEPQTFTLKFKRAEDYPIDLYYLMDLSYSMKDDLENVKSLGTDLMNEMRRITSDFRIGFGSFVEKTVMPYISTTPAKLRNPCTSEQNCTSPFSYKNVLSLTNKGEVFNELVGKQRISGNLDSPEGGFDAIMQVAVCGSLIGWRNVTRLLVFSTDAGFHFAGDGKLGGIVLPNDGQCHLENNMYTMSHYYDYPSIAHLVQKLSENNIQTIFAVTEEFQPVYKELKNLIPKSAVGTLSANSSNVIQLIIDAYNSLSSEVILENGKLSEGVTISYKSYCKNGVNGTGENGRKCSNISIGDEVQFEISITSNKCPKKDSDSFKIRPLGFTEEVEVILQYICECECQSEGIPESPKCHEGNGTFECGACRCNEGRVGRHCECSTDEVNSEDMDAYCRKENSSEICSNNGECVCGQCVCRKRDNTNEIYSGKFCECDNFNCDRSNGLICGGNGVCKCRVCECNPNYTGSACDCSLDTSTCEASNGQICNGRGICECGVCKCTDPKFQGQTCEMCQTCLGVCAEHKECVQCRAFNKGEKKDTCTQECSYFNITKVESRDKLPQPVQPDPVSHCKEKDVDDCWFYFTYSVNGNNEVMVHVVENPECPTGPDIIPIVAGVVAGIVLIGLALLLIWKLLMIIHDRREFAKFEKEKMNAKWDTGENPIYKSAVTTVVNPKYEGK
In short: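 α4β1 extracted from Ramos cell membranes (lectin chromatography, gel filtration in 1% octylglucoside), with 1 mM MnCl2 throughout. Wells coated with 4 µg/mL recombinant soluble human VCAM-1 (5 N-terminal Ig domains, from CHO cells) and blocked with 1% BSA. Inhibitor and receptor 2 h at 37 °C in Tris pH 7.4. Bound receptor detected with anti-β1 mAb 2D4.6, then HRP anti-mouse and TMB at 450 nm. IC50 at half-maximal absorbance.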

[4] = biological target: Integrin alpha-V/beta-3 (Homo sapiens, UniProt P05106+P06756); assay: Ability to block the alphaV-beta3 integrin binding to vitronectin; type: protein-complex assay
Chain of Integrin alpha-V/beta-3 (P05106 27-788 limits assumed): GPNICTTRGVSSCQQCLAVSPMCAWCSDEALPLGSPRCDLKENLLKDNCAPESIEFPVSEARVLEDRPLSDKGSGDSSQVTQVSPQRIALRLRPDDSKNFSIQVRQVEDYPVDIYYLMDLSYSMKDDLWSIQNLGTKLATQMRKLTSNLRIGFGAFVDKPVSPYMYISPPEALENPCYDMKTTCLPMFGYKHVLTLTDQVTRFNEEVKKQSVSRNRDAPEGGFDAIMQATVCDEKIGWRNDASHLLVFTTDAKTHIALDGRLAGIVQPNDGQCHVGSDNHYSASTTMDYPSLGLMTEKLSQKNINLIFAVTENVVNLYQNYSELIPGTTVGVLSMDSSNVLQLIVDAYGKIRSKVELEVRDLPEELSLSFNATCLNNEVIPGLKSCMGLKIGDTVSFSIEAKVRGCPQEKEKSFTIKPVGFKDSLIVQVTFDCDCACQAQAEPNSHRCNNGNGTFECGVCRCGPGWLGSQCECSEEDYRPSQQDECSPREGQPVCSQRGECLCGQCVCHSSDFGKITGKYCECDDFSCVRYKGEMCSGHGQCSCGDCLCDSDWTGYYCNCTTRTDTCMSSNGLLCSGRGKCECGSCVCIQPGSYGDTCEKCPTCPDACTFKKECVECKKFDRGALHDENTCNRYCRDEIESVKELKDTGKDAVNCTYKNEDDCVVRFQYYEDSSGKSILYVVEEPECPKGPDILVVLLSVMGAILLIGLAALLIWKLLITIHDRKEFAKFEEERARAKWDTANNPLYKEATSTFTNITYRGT
Chain of Integrin alpha-V/beta-3 (P06756 31-889 limits assumed): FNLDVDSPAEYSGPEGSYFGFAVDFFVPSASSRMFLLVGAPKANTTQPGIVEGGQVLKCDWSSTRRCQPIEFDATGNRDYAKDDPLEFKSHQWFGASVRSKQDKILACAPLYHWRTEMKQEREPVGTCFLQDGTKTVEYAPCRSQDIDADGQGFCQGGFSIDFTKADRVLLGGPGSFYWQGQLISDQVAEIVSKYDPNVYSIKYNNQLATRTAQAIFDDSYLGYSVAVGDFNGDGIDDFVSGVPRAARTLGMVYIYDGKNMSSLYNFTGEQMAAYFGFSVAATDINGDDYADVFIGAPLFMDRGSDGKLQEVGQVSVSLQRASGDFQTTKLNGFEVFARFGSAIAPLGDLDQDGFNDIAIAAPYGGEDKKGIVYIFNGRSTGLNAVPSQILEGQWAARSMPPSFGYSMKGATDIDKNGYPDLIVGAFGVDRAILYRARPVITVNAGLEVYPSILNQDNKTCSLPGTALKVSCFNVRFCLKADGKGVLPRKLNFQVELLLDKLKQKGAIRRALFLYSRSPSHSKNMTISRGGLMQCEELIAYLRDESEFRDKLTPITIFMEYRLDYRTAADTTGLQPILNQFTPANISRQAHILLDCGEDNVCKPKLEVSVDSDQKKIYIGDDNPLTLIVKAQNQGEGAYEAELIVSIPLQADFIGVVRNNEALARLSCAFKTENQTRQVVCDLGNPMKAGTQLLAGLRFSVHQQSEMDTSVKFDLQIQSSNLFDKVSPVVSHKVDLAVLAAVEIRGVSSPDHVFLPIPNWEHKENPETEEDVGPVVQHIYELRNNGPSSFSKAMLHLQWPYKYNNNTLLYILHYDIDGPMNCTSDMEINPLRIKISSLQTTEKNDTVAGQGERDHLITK
Chain of Integrin alpha-V/beta-3 (P06756 891-1048 limits assumed): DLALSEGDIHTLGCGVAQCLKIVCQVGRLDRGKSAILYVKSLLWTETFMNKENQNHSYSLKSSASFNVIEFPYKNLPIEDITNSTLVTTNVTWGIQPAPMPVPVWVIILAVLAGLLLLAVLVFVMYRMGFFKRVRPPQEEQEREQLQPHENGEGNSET

[5] = biological target: Integrin alpha-IIb/beta-3 (Homo sapiens, UniProt P05106+P08514); assay: Inhibition of alpha IIb beta3 integrin binding to fibrinogen; type: protein-complex assay
[6] = biological target: Integrin alpha-5/beta-1 (Homo sapiens, UniProt P05556+P08648); assay: Ability to block the alpha5-beta1 integrin binding to fibronectin; type: protein-complex assay
Chain of Integrin alpha-5/beta-1 (P05556 21-798 limits assumed): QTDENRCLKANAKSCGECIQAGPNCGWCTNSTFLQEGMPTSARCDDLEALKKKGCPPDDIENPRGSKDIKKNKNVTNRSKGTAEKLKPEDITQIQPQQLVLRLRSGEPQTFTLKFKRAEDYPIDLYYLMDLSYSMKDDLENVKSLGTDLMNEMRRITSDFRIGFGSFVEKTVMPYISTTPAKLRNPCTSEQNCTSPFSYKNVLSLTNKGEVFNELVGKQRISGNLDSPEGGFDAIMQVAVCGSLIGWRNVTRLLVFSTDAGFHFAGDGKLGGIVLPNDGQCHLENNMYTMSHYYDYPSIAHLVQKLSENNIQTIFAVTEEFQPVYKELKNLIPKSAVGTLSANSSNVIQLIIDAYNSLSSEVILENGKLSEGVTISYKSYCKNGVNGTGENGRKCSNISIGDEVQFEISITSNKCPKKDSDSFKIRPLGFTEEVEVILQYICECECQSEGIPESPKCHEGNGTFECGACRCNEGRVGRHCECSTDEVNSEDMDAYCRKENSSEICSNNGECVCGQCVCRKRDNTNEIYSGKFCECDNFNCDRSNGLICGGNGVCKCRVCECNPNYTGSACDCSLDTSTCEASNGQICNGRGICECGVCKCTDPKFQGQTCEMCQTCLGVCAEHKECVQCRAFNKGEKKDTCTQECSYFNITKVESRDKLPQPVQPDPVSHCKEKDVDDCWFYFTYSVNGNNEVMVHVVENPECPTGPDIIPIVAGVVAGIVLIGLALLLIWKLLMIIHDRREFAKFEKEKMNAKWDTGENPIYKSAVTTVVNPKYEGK
Chain of Integrin alpha-5/beta-1 (P08648 42-894 limits assumed): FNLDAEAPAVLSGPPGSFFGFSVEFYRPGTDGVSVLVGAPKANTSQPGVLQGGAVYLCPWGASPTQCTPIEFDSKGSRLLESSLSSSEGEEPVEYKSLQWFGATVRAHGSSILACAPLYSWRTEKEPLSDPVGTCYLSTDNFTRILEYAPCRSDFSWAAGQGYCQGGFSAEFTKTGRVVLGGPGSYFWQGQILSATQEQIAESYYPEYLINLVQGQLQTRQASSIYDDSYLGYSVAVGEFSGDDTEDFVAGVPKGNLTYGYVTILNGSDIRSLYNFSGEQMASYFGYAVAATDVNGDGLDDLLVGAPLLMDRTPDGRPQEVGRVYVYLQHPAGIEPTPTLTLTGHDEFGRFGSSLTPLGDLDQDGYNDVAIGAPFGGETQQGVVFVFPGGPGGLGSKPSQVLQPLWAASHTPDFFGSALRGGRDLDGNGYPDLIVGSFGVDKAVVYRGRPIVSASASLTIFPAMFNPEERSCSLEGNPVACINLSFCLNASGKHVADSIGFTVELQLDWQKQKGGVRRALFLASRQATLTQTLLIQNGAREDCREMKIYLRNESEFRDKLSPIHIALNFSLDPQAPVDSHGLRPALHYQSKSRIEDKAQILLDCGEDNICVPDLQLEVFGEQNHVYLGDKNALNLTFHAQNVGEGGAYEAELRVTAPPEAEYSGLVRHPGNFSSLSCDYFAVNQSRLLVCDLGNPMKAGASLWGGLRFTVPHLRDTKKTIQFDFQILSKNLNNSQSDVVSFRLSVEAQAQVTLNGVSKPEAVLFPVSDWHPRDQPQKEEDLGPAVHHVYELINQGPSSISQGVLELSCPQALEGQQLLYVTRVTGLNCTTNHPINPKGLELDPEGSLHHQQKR
Chain of Integrin alpha-5/beta-1 (P08648 895-1049 limits assumed): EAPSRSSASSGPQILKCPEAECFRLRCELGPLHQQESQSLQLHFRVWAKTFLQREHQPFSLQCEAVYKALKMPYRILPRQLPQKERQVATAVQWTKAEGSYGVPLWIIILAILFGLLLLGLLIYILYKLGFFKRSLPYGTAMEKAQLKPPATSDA

[7] = biological target: Intercellular adhesion molecule (ICAM-1), Integrin alpha-L/beta-2 (Homo sapiens, UniProt P05107+P05362+P20701); assay: Ability to block alphaL-beta2 integrin binding to ICAM-1; type: protein-complex assay

Row | Structure (SMILES) | Ratio [2] | also measured
1 | CC(C)C[C@@H]1NC(=O)[C@H]([C@@H](C)O)NC(=O)[C@H](CC(=O)O)NC(=O)[C@H](CO)NC(=O)[C@H](CCCN=C(N)N)NC(=O)[C@@H](N)CSSC[C@@H](C(=O)NCC(=O)N[C@@H](CCC(=O)O)C(N)=O)NC1=O (HELM PEPTIDE1{C.R.S.D.T.L.C.G.E.[am]}$PEPTIDE1,PEPTIDE1,1:R3-7:R3$$$V2.0) | – | IC50 [4]: 1 µM; IC50 [5]: > 25 µM; IC50 [1]: 0.03 µM; IC50 [6]: 6.1 µM; IC50 [7]: > 100 µM; IC50 [3]: 1.1 µM
2 | CC(C)C[C@H]1NC(=O)[C@H]([C@@H](C)O)NC(=O)[C@@H](CC(N)=O)NC(=O)[C@H](CO)NC(=O)[C@@H](CCCN=C(N)N)NC(=O)[C@H](N)CSSC[C@H](C(=O)O)NC1=O | 0.06 | –
3 | CC(C)C[C@H]1NC(=O)[C@H]([C@@H](C)O)NC(=O)[C@@H](CC(=O)O)NC(=O)[C@H](CO)NC(=O)[C@@H](Cc2ccccc2)NC(=O)[C@H](N)CSSC[C@H](C(N)=O)NC1=O | 0.09 | –
4 | CC(C)C[C@H]1NC(=O)[C@H]([C@@H](C)O)NC(=O)[C@@H](CC(=O)O)NC(=O)[C@H](CO)NC(=O)[C@@H](Cc2c[nH]cn2)NC(=O)[C@H](N)CSSC[C@H](C(N)=O)NC1=O | 2.8 | –

Now from value to molecule, other results behind:

Row | Ratio [2] | Structure (SMILES) | also measured
5 | > 2.3 | CC(C)C[C@H]1NC(=O)[C@H]([C@H](C)O)NC(=O)[C@@H](CC(=O)O)NC(=O)[C@@H](CO)NC(=O)[C@@H](CCCN=C(N)N)NC(=O)[C@H](N)CSSC[C@H](C(N)=O)NC1=O | IC50 [1]: 43 µM; IC50 [3]: > 100 µM
6 | 2.5 | CC(C)C[C@H]1NC(=O)[C@@H]([C@@H](C)O)NC(=O)[C@@H](CC(=O)O)NC(=O)[C@H](CO)NC(=O)[C@@H](CCCN=C(N)N)NC(=O)[C@H](N)CSSC[C@H](C(N)=O)NC1=O | IC50 [1]: 7.9 µM; IC50 [3]: 20 µM
7 | 1.5 | CSCC[C@@H]1NC(=O)[C@@H](CCCN=C(N)N)NC(=O)[C@H](N)CSSC[C@H](C(N)=O)NC(=O)[C@@H](CC(C)C)NC(=O)[C@H]([C@@H](C)O)NC(=O)[C@@H](CC(=O)O)NC1=O | –
8 | 0.06 | CC[C@H](C)[C@@H]1NC(=O)[C@@H](CCCN=C(N)N)NC(=O)[C@H](N)CSSC[C@H](C(N)=O)NC(=O)[C@@H](CC(C)C)NC(=O)[C@H]([C@@H](C)O)NC(=O)[C@@H](CC(=O)O)NC1=O | –
9 | 3.1 | CC(C)C[C@H]1NC(=O)[C@H]([C@@H](C)O)NC(=O)[C@@H](CC(=O)O)NC(=O)[C@H](CO)NC(=O)[C@@H](CCCN=C(N)N)NC(=O)[C@H](N)CSSC[C@H](C(=O)O)NC1=O | –
10 | 35 | CC(C)C[C@H]1NC(=O)[C@H]([C@@H](C)O)NC(=O)[C@@H](CC(=O)O)NC(=O)[C@H](CO)NC(=O)[C@@H](CCCN=C(N)N)NC(=O)[C@H](N)CSSC[C@H](C(N)=O)NC1=O | –
11 | 14 | CC[C@H](C)[C@H]1NC(=O)[C@H]([C@@H](C)O)NC(=O)[C@@H](CC(=O)O)NC(=O)[C@H](CO)NC(=O)[C@@H](CCCN=C(N)N)NC(=O)[C@H](N)CSSC[C@H](C(N)=O)NC1=O | –
